Results reported in ChEMBL document CHEMBL1137668, “Activities of several classes of acyclic nucleoside phosphonates against camelpox virus replication in different cell culture models” (Antimicrob Agents Chemother, 2007).
Activity calls are given as the source filed them. No cut-off for these calls is given here.

What was measured:
Camelpox virus [1] = test: Antiviral activity against Camelpox virus CML1 infected in HEL299 cells assessed as reduction in viral titer after 6 days postinfection by virus yield reduction assay; format: functional; conditions: for Activity: HEL 299
[2] = Cytotoxicity against human PHK after 4 days by Z1 Coulter counting analysis; conditions: PHK cells
Summary of the method: (§1)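 Cell growth inhibition: HEL cells were seeded at 3.5 × 10³ per well and PHKs at 5 × 10³ per well. Serial dilutions were added in duplicate after 1 day (HEL) or 3 days (PHK). After 4 days with compound, cells were trypsinized and counted with a Coulter counter (8 μm lower limit). CC50 is the concentration reducing growth by 50%, mean ± SD of at least two experiments.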

Camelpox virus [3] = test: Antiviral activity against Camelpox virus CML14 infected in HEL299 cells assessed as inhibition of virus-induced cytopathic effect after 6 days by Giemsa staining; format: functional, organism-based; conditions: CML14, HEL 299, 144 h
Camelpox virus [4] = test: Antiviral activity against Camelpox virus CML14 infected in human PHK assessed as inhibition of virus-induced cytopathic effect after 6 days by Giemsa staining; format: functional, organism-based; conditions: CML14, 144 h
[5] = Selectivity index, ratio of CC50 for HEL299 cells to EC50 for Camelpox virus CML1 infected in HEL299 cells; format: toxicity, cell-based, HEL 299; conditions: human, HEL299 cells; read-out: Ratio CC50/IC50
Camelpox virus [6] = test: Antiviral activity against Camelpox virus CML14 infected in human PHK assessed as reduction in viral titer after 6 days postinfection by virus yield reduction assay; format: functional
[7] = Selectivity index, ratio of CC50 for HEL299 cells to EC50 for Camelpox virus CML14 infected in HEL299 cells; format: toxicity, cell-based, HEL 299; conditions: human, HEL299 cells; read-out: Ratio CC50/IC50
Camelpox virus [8] = test: Antiviral activity against Camelpox virus CML14 infected in HEL299 cells assessed as inhibition of viral replication at 5 to 13 uM after 6 days postinfection by virus yield reduction assay; format: functional, HEL 299; parameters: scale not given: the % may be the effect or the level left
Camelpox virus [9] = test: Antiviral activity against Camelpox virus CML1 infected in human PHK assessed as reduction in viral titer after 6 days postinfection by virus yield reduction assay; format: functional
Camelpox virus [10] = test: Antiviral activity against Camelpox virus CML1 infected in human PHK assessed as inhibition of viral replication at 5 to 13 uM after 6 days postinfection by virus yield reduction assay; format: functional; parameters: scale not given: the % may be the effect or the level left
Camelpox virus [11] = test: Antiviral activity against Camelpox virus CML1 infected in HEL299 cells assessed as inhibition of virus-induced cytopathic effect after 6 days by Giemsa staining; format: functional, organism-based; conditions: CML1, HEL 299, 144 h
Camelpox virus [12] = test: Antiviral activity against Camelpox virus CML1 infected in human PHK assessed as inhibition of virus-induced cytopathic effect after 6 days by Giemsa staining; format: functional, organism-based; conditions: CML1, 144 h
[13] = Cytotoxicity against HEL299 cells after 4 days by Z1 Coulter counting analysis; format: cell-based, HEL 299; conditions: human, HEL299 cells; summary of the method: as §1
[14] = Selectivity index, ratio of CC50 for human PHK to EC50 for Camelpox virus CML14 infected in human PHK
Camelpox virus [15] = test: Antiviral activity against Camelpox virus CML14 infected in HEL299 cells assessed as reduction in viral titer after 6 days postinfection by virus yield reduction assay; format: functional; conditions: for Activity: HEL 299
Camelpox virus [16] = test: Antiviral activity against Camelpox virus CML1 infected in HEL299 cells assessed as inhibition of viral replication at 5 to 13 uM after 6 days postinfection by virus yield reduction assay; format: functional, HEL 299; parameters: scale not given: the % may be the effect or the level left
[17] = Selectivity index, ratio of CC50 for human PHK to EC50 for Camelpox virus CML1 infected in human PHK
Camelpox virus [18] = test: Antiviral activity against Camelpox virus CML14 infected in human PHK assessed as inhibition of viral replication at 5 to 13 uM after 6 days postinfection by virus yield reduction assay; format: functional; parameters: scale not given: the % may be the effect or the level left
Camelpox virus [19] = test: Antiviral activity against Camelpox virus CML1 infected in differentiated human PHK raft culture assessed as inhibition of viral replication at 6 uM treated after 7 days postinfection by virus yield reduction assay; format: functional, organism-based
Camelpox virus [20] = test: Antiviral activity against Camelpox virus CML1-induced cytopathic effect in human PHK raft culture assessed as full protection of differentiated epithelium at 65 uM treated after 7 days postinfection; format: functional, organism-based
Camelpox virus [21] = test: Antiviral activity against Camelpox virus CML1 infected in differentiated human PHK raft culture assessed as reduction in viral titer determined in HEL299 cells treated after 7 days postinfection by virus yield reduction assay; format: functional; conditions: CML1, HEL 299, 168 h
Camelpox virus [22] = test: Antiviral activity against Camelpox virus CML14 infected in human PHK assessed as suppression of viral replication at 73 uM after 6 days postinfection by virus yield reduction assay; format: functional, organism-based
Camelpox virus [23] = test: Antiviral activity against Camelpox virus CML1 infected in human PHK assessed as suppression of viral replication at 73 uM after 6 days postinfection by virus yield reduction assay; format: functional, organism-based
Camelpox virus [24] = test: Antiviral activity against Camelpox virus CML1 infected in human PHK raft culture assessed as inhibition of virus-induced cytopathic effect at 7 uM treated after 7 days postinfection; format: functional, organism-based
[25] = Cytotoxicity against differentiated epithelium of human PHK raft culture at 5 ug/ml after 4 days by Z1 Coulter counting analysis; conditions: 96 h
Camelpox virus [26] = test: Antiviral activity against Camelpox virus CML1 infected in HEL299 cells assessed as suppression of viral replication at 73 uM after 6 days postinfection by virus yield reduction assay; format: functional, organism-based; conditions: HEL 299
Camelpox virus [27] = test: Antiviral activity against Camelpox virus CML1 infected in human PHK raft culture assessed as inhibition of virus-induced cytopathic effect at 18 uM treated after 7 days postinfection; format: functional, organism-based
Camelpox virus [28] = test: Antiviral activity against Camelpox virus CML1 infected in human PHK epithelial raft culture assessed as inhibition of virus-induced cytopathic effect at 1.8 uM after 7 days postinfection; format: functional, organism-based
Camelpox virus [29] = test: Antiviral activity against Camelpox virus CML14 infected in HEL299 cells assessed as suppression of viral replication at 73 uM after 6 days postinfection by virus yield reduction assay; format: functional, organism-based; conditions: HEL 299

SMILES | Activity (Camelpox virus [1]) | CC50 at 96 h [2] [µM] | EC50 (Camelpox virus [3]) [µM] | EC50 (Camelpox virus [4]) [µM] | selectivity ratio [5] | Activity (Camelpox virus [6]) | selectivity ratio [7] | Activity (Camelpox virus [9]) | EC50 (Camelpox virus [11]) [µM] | EC50 (Camelpox virus [12]) [µM] | CC50 at 96 h [13] [µM] | Ratio CC50/IC50 [14] | Activity (Camelpox virus [15]) | Ratio CC50/IC50 [17] | EC99 (Camelpox virus [21]) [µM] | also measured
Nc1nccc2c1ncn2C[C@@H](CO)OCP(=O)(O)O | Dose-dependent effect | 0.3 | 1.7 | 2.1 | 20 | Dose-dependent effect | 18 | Dose-dependent effect | 1.5 | 3.1 | 30 | 0.1 | Dose-dependent effect | 0.1 | – | Activity (Camelpox virus [8]): 99%; Activity (Camelpox virus [10]): 99%; Activity (Camelpox virus [16]): 99%; Activity (Camelpox virus [18]): 99%
Nc1nc(N)c2ncn(C[C@@H](CO)OCP(=O)(O)O)c2n1 | Dose-dependent effect | 2 | 0.6 | 1.2 | 249 | Dose-dependent effect | 70 | Dose-dependent effect | 0.2 | 0.8 | 45 | 1 | Dose-dependent effect | 2 | – | Activity (Camelpox virus [19]): Active; EC99 (Camelpox virus [6]; CML14, 144 h): 2 µM; EC99 (Camelpox virus [15]; CML14, HEL 299, 144 h): 1 µM
Nc1ccn(C[C@@H](CO)OCP(=O)(O)O)c(=O)n1.O.O [CIDOFOVIR] | Dose-dependent effect | 7 | 6.6 | 8.8 | 23 | Dose-dependent effect | 29 | Dose-dependent effect | 8.2 | 5.3 | 192 | 1 | Dose-dependent effect | 1 | 6 | EC99 (Camelpox virus [1]; CML1, HEL 299, 144 h): 58 µM; Activity (Camelpox virus [20]): Active; EC99 (Camelpox virus [9]; CML1, 144 h): 16 µM
Nc1ncn(C[C@@H](CO)OCP(=O)(O)O)c(=O)n1 | Dose-dependent effect | 71 | 12 | 9.7 | 45 | Dose-dependent effect | 46 | Dose-dependent effect | 12.3 | 14.8 | 550 | 7 | Dose-dependent effect | 5 | 16 | Activity (Camelpox virus [22]): Active; Activity (Camelpox virus [23]): Active; Activity (Camelpox virus [24]): inactive; Activity [25]: Toxic; Activity (Camelpox virus [26]): Active; Activity (Camelpox virus [27]): inactive; Activity (Camelpox virus [28]): inactive; Activity (Camelpox virus [29]): Active
